Converted amounts (≈) assume the structure as drawn.

The subject of one data set is Candida tropicalis. Description: Antifungal activity against amphotericin-resistant Candida tropicalis after 24 to 72 hrs by disk diffusion method. Type of data set: functional. In a few lines: (§1)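 Yeasts grown on yeast extract 10 g, peptone 20 g and glucose 15 g per litre, pH 6.0, solidified with 1.5% agar and autoclaved 120 °C for 20 min. Cellulose-disk diffusion assay, with inhibition zone diameters recorded after 24-72 h of incubation, depending on the strain.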

A further data set has as its system Nakaseomyces glabratus. Description: Antifungal activity against Candida glabrata after 24 to 72 hrs by disk diffusion method. Type of data set: functional. In a few lines: as §1
A further data set relates to Cryptococcus neoformans. Description: Antifungal activity against Cryptococcus neoformans 1 after 24 to 72 hrs by disk diffusion method. Type of data set: functional. In a few lines: as §1
On the technique in general: A growth-free zone around the sample is the usual read-out of agar diffusion tests.

The test system of a further data set is L1210. Description: Cytotoxicity against mouse L1210 cells after 5 days by MTT assay. Type of data set: functional. As to conditions: L1210, 120 h, read-out: LD50 (the source's name). The gist of the method: (§2)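 Inhibition of tumour cells (human MDA-MB 231 clonogenic cells, human prostatic adenocarcinoma PC3 and murine leukemia L-1210) was read by Mossmann-derived MTT colorimetric method. Taxol and doxorubicin were run as references.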
In general terms: Tetrazolium assays rely on reduction of a dye to a coloured formazan, in cell work by metabolically active cells.

Another data set concerns MDA-MB-231. Description: Cytotoxicity against human MDA-MB-231 cells after 5 days by MTT assay. Type of data set: functional. The conditions noted are these: MDA-MB-231, 120 h, read-out: LD50 (the source's name). In a few lines: as §2
Another data set has as its system PC-3. Description: Cytotoxicity against human PC-3 cells after 5 days by MTT assay. Type of data set: functional. The conditions noted are these: PC-3, 120 h, read-out: LD50 (the source's name). In a few lines: as §2
The test system of a further data set is Pseudomonas aeruginosa. As to the kind of experiment: Antibacterial activity against Pseudomonas aeruginosa after 24 to 72 hrs by disk diffusion method. Type of data set: functional. In a few lines: (§3)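 Paper-disk diffusion on agar plates. Cellulose disks carry crude EtOAc extract of the fungal culture filtrate; the extract is dried, then redissolved in 3 mL EtOAc. Inhibition zone diameters are read after 24-72 h of incubation, with the time depending on the target organism.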

The subject of data set [1] is Staphylococcus aureus. Description: Antibacterial activity against Staphylococcus aureus after 24 to 72 hrs by disk diffusion method. Type of data set: functional. The gist of the method: as §3
Data set [2] deals with Staphylococcus aureus. As to the kind of experiment: Antibacterial activity against penicillin-resistant Staphylococcus aureus after 24 to 72 hrs by disk diffusion method. Type of data set: functional. The gist of the method: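 Cellulose-disk agar diffusion; growth medium includes soya phytone 5 g and NaCl 5 g per litre distilled water, pH 7.2, with 1.5% agar, autoclaved 120 °C for 20 min. Inhibition zone diameters read after 24-72 h of incubation, depending on the target organism.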

The next data set concerns Enterococcus faecalis. As to the kind of experiment: Antibacterial activity against Streptococcus faecalis after 24 to 72 hrs by disk diffusion method. Type of data set: functional. In a few lines:
as §3

For a further data set, the system named is Escherichia coli. As to the kind of experiment: Antibacterial activity against Escherichia coli after 24 to 72 hrs by disk diffusion method. Type of data set: functional. The gist of the method: as §3
Data set [3] in a line: Cytotoxicity against human MRC5 cells after 5 days by MTT assay. Type of data set: cell-based. The conditions noted are these: read-out: LD50. The gist of the method:
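Human lung fibroblast MRC5 (nontumor) line in 96-well plates; modified Mossmann MTT colorimetric micromethod; compound tested up to a maximal concentration of 100 µg/mL.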

On to `C[C@@H]1[C@H](O)[C@@H](C)/C=C/C=C/C=C/C=C/C=C/C=C/C=C/[C@H](O[C@@H]2O[C@H](C)[C@@H](O)[C@H](N)[C@@H]2O)C[C@@H]2O[C@](O)(C[C@@H](O)C[C@@H](O)[C@H](O)CC[C@@H](O)C[C@@H](O)CC(=O)O[C@H]1C)C[C@H](O)[C@H]2C(=O)O` [AMPHOTERICIN B], for which the MIC (as a rule, the smallest concentration in the dilution series that meets the test's criterion for growth inhibition) is greater than 560 µg/mL with Candida tropicalis, 140 µg/mL (≈ 152 µM) in the data set on Nakaseomyces glabratus and 140 µg/mL (≈ 152 µM) with Cryptococcus neoformans.
As for `COc1cccc2c1C(=O)c1c(O)c3c(c(O)c1C2=O)C[C@@](O)(C(=O)CO)C[C@@H]3O[C@H]1C[C@H](N)[C@H](O)[C@H](C)O1` [DOXORUBICIN], the CC50 in the data set with L1210 worked out at 0.02 µg/mL (≈ 0.0368 µM); in the data set on MDA-MB-231, 0.09 µg/mL (≈ 0.166 µM); in the data set on PC-3, 0.19 µg/mL (≈ 0.35 µM).
With `NC[C@H]1O[C@H](O[C@H]2[C@H](O)[C@@H](O[C@H]3O[C@H](CO)[C@@H](O)[C@H](N)[C@H]3O)[C@H](N)C[C@@H]2N)[C@H](O)[C@@H](O)[C@@H]1O` [KANAMYCIN], the MIC in the data set on Pseudomonas aeruginosa was 140 µg/mL (≈ 289 µM); in the data set on Staphylococcus aureus [1], 140 µg/mL (≈ 289 µM); against Staphylococcus aureus [2], 14 µg/mL (≈ 28.9 µM); against Enterococcus faecalis, 560 µg/mL (≈ 1160 µM); with Escherichia coli it was 28 µg/mL (≈ 57.8 µM).
For the molecule `CC(=O)N1CCN(c2ccc(OCC3COC(Cn4ccnc4)(c4ccc(Cl)cc4Cl)O3)cc2)CC1` (configuration not stated) [KETOCONAZOLE], the MIC in the data set with Candida tropicalis worked out at 140 µg/mL (≈ 263 µM); against Nakaseomyces glabratus it was 14 µg/mL (≈ 26.3 µM); against Cryptococcus neoformans, 56 µg/mL (≈ 105 µM).
Take `C=C1OC(=O)[C@]2(C1=O)[C@H](C)C=CC(=O)[C@H]2O` [MYCOSPORULONE]: the MIC was 14 µg/mL (≈ 63 µM) with Pseudomonas aeruginosa; 420 µg/mL (≈ 1890 µM) in the data set with Staphylococcus aureus [1]; 14 µg/mL (≈ 63 µM) with Staphylococcus aureus [2]; 14 µg/mL (≈ 63 µM) against Candida tropicalis; 280 µg/mL (≈ 1260 µM) in the data set on Enterococcus faecalis; 420 µg/mL (≈ 1890 µM) in the data set with Nakaseomyces glabratus. Moreover, the MIC against Escherichia coli is 14 µg/mL (≈ 63 µM); in the data set with Cryptococcus neoformans it was 280 µg/mL (≈ 1260 µM). Moreover, the CC50 with L1210 stood at 0.3 µg/mL (≈ 1.35 µM); in the data set on MDA-MB-231 it was 7.7 µg/mL (≈ 34.7 µM); in the data set with PC-3 it was 2.6 µg/mL (≈ 11.7 µM). Besides, in [3], the CC50 at 120 h was greater than 100 µg/mL.
Take `CC(=O)O[C@H]1C(=O)[C@@]2(C)[C@H]([C@H](OC(=O)c3ccccc3)[C@]3(O)C[C@H](OC(=O)[C@H](O)[C@@H](NC(=O)c4ccccc4)c4ccccc4)C(C)=C1C3(C)C)[C@]1(OC(C)=O)CO[C@@H]1C[C@@H]2O` [PACLITAXEL]: the CC50 with L1210 came out at 0.014 µg/mL (≈ 0.0164 µM); in the data set with MDA-MB-231, 0.003 µg/mL (≈ 0.00351 µM); in the data set on PC-3, 0.0027 µg/mL (≈ 0.00316 µM).
With `CC1(C)S[C@@H]2[C@H](NC(=O)Cc3ccccc3)C(=O)N2[C@H]1C(=O)O` [PENICILLIN G], the MIC was 560 µg/mL (≈ 1670 µM) in the data set with Pseudomonas aeruginosa; 14 µg/mL (≈ 41.9 µM) with Staphylococcus aureus [1]; 560 µg/mL (≈ 1670 µM) in the data set with Staphylococcus aureus [2]; 14 µg/mL (≈ 41.9 µM) against Enterococcus faecalis; 560 µg/mL (≈ 1670 µM) in the data set with Escherichia coli.
For `CN[C@@H]1[C@H](O[C@H]2[C@H](O[C@H]3[C@H](O)[C@@H](O)[C@H](N=C(N)N)[C@@H](O)[C@@H]3N=C(N)N)O[C@@H](C)[C@]2(O)C=O)O[C@@H](CO)[C@H](O)[C@H]1O` [STREPTOMYCIN], the MIC against Pseudomonas aeruginosa stood at 140 µg/mL (≈ 241 µM); in the data set on Staphylococcus aureus [1], 420 µg/mL (≈ 722 µM); in the data set with Staphylococcus aureus [2] it was 14 µg/mL (≈ 24.1 µM); in the data set with Enterococcus faecalis it was 420 µg/mL (≈ 722 µM); in the data set on Escherichia coli, 28 µg/mL (≈ 48.1 µM).
As for NYSTATIN, the minimum inhibitory concentration (MIC) against Candida tropicalis is 14 µg/mL; in the data set with Nakaseomyces glabratus, 28 µg/mL; against Cryptococcus neoformans it was 14 µg/mL.

Source of the values: ChEMBL document CHEMBL1144104, “Antimicrobial and antitumor activities of mycosporulone” (J Nat Prod, 1999).
